Published values of several laboratories.
Each line is one published result; the experiments were not run side by side.
Target: Aurora kinase C (AURKC, Homo sapiens, UniProt Q9UQB9)

COc1cc(Cl)c(C(=O)N[C@@H](CN[C@H]2CC[C@@H](N)CC2)Cc2ccc(C#N)cc2)cc1-c1ccc(CN[C@H](C)c2ccc(C)cc2)o1
remaining activity (enzyme activity, inhibitor; 1 µM): 94%

CS(=O)(=O)NCC[C@H](NC(=O)c1cncc2c1cnn2-c1ccc(F)cc1)c1ccnc(S(C)(=O)=O)c1
remaining binding (cell-free assay, competition with immobilised ligand; 1 µM): 92%

Nc1ncnc2occ(-c3ccc(NC(=O)Nc4cc(C(F)(F)F)ccc4F)cc3)c12
remaining signal (cell-free assay; 20 µM): 2.7%

CC(C)CC(=O)N1CCc2nc(-c3ccc(Br)cc3)nc(N(C)Cc3ccccc3)c2C1
remaining binding (cell-free assay, competition with immobilised ligand; 0.1 µM): 100%

CCN(CC)CCNC(=O)c1c(C)[nH]c(/C=C2\C(=O)Nc3ccc(Cl)cc32)c1C
remaining activity (enzyme activity, inhibitor; 0.5 µM): 74.7%

Cc1cnc(NC2CCOCC2)nc1-n1cnc(C(=O)NC(CN)c2cc(F)cc(Cl)c2)c1 (centres unmarked)
remaining activity (enzyme activity, inhibitor, radiometric; 1 µM): 67%

CS(=O)(=O)CCNCc1ccc(-c2ccc3ncnc(Nc4ccc(OCc5cccc(F)c5)c(Cl)c4)c3c2)o1
remaining signal (cell-free assay; 0.5 µM): 90.9%

C=CC(=O)Nc1cc(Nc2nccc(Nc3cc(Cl)c(F)cc3C(C)(C)O)n2)c(OC)cc1N1CC[C@@H](N(C)C)C1
inhibition (enzyme activity, inhibitor; 1 µM): 6%

CC(C)(C)c1nc2c(s1)c1nc(N)ncc1c1ccc(NS(=O)(=O)c3c(F)cccc3F)c(F)c12
remaining activity (enzyme activity, inhibitor, radiometric; 1 µM): 104%

O=C(O)[C@H]1[C@H](Cn2nnc3ccccc3c2=O)CC[C@@H]1C(=O)c1ccc(OCCC2CCOCC2)cc1
remaining binding (cell-free assay, competition with immobilised ligand; 1 µM): 79%

COc1cc2ncnc(Nc3ccc(Oc4ccccc4)c(C)c3C)c2cc1OC
inhibition (enzyme activity, inhibitor; 1 µM): 5%

Cc1ccc(C(=O)Nc2ccc(CN3CCN(C)CC3)c(C(F)(F)F)c2)cc1C#Cc1cnc2cccnn12
remaining activity (enzyme activity; 23.5 nM): 94%

CC/C(=N\NC(=O)NCc1cccc(O)c1)c1ccc(O)c(C)c1O
inhibition (enzyme activity, inhibitor; 0.1 µM): 2.5%

O=c1c2ccccc2[nH]c(=S)n1CCN1CCC(=C(c2ccc(F)cc2)c2ccc(F)cc2)CC1
remaining activity (enzyme activity, inhibitor; 0.5 µM): 99.4%

CC(=O)N1CCC(c2ccc(C(=O)NC3=NCCN3)cc2C(F)(F)F)CC1
remaining binding (cell-free assay, competition with immobilised ligand; 1 µM): 100%

O=C1NC(=O)c2cc(Nc3ccc(F)cc3)c(Nc3ccc(F)cc3)cc21
remaining signal (cell-free assay; 0.5 µM): 90.8%

CC1=C(C#N)[C@@H](c2ccc3[nH]nc(C)c3c2)C(C#N)=C(c2ccc(Cl)cc2)N1
remaining binding (cell-free assay, competition with immobilised ligand; 1 µM): 100%

CN1CC(Oc2cnc(C#N)cc2-c2ccn3nc(NC(=O)C4CC4)cc3c2)C1
inhibition (enzyme activity, inhibitor; 1 µM): 3%

Cc1sc(C(=O)NC2COC2)cc1-n1cc(NC(=O)Nc2c(F)cccc2Cl)cn1
remaining activity (enzyme activity, inhibitor; 10 µM): 104%

CCC(=O)N[C@@H]1CC[C@H](C(=O)N(C)c2ccc(-c3nc4ccccc4o3)cc2)C1
remaining binding (cell-free assay, competition with immobilised ligand; 1 µM): 100%
